{"data": "Measurements gathered from unrelated publications", "target": "Mitogen-activated protein kinase 1 (MAPK1, Homo sapiens, UniProt P28482)", "note": "Protocols differ between the studies behind these lines."}
{"Structure (SMILES)": "Cn1cc(-c2cccc(N3CCc4c(sc5c4CC(C)(C)C5)C3=O)c2CO)cc(Nc2ccncn2)c1=O", "read-out": "enzyme activity", "mode": "inhibitor", "tested at": "1 µM", "endpoint": "inhibition", "value": "-1%"}
{"Structure (SMILES)": "N#CC1(c2ccccn2)CCN(Cc2cc(C(=O)O)c(=O)n3ccccc23)CC1", "read-out": "cell-free assay", "technique": "competition with immobilised ligand", "tested at": "1 µM", "endpoint": "remaining binding", "value": "100%"}
{"Structure (SMILES)": "COc1ncccc1-c1cnn2ccc(N3CCN(C(=O)OC(C)C)CC3)nc12", "read-out": "binding", "technique": "competition with immobilised ligand", "tested at": "1 µM", "endpoint": "remaining binding", "value": "100%"}
{"Structure (SMILES)": "O=c1[nH]c2ccccc2n1C1CCN(Cc2ccc(-c3[nH]c4cc5ncnc5cc4nc3-c3ccccc3)cc2)CC1", "read-out": "cell-free assay", "tested at": "0.5 µM", "endpoint": "remaining signal", "value": "112%"}
{"Structure (SMILES)": "C#Cc1n[nH]c2c(-c3cn(C(C)c4ccccn4)c(=O)[nH]c3=O)cc(F)cc12 (stereo not drawn)", "read-out": "enzyme activity", "mode": "inhibitor", "tested at": "1 µM", "endpoint": "inhibition", "value": "7.2%"}
{"Structure (SMILES)": "Cc1ncc(C)n2nc(/C=C/c3nc(N4CCCC4)cc(N4CCOCC4)n3)nc12", "read-out": "enzyme activity", "mode": "inhibitor", "tested at": "10 µM", "endpoint": "inhibition", "value": "7%"}
{"Structure (SMILES)": "Nc1ncc(-c2nc(N3CCOCC3)nc(N3CCOCC3)n2)c(C(F)F)n1", "read-out": "binding", "technique": "competition with immobilised ligand", "tested at": "10 µM", "endpoint": "remaining binding", "value": "98%"}
{"Structure (SMILES)": "C[C@@H](O)[C@H](N)C(=O)N1CCC[C@H]1C(=O)N1CCC[C@H]1C(=O)N[C@H](C(N)=O)[C@@H](C)O", "read-out": "enzyme activity", "mode": "inhibitor", "tested at": "30 µM", "endpoint": "inhibition", "value": "-2%"}
{"Structure (SMILES)": "CC(C)(C)c1cc(C=C(C#N)C#N)cc(Br)c1O", "read-out": "enzyme activity", "mode": "inhibitor", "tested at": "0.5 µM", "endpoint": "remaining activity", "value": "91.3%"}
{"Structure (SMILES)": "C#Cc1n[nH]c2c(-c3cn([C@@H](C)c4ccccc4)c(=O)[nH]c3=O)cc(F)cc12", "read-out": "enzyme activity", "mode": "inhibitor", "tested at": "0.1 µM", "endpoint": "inhibition", "value": "0.5%"}
{"Structure (SMILES)": "Cn1cncc1[C@@](O)(COc1ccc(C#N)cc1-c1ccc(OC(F)(F)F)cc1)c1ccc(C#N)cc1", "read-out": "cell-free assay", "technique": "competition with immobilised ligand", "tested at": "1 µM", "endpoint": "remaining binding", "value": "91%"}
{"Structure (SMILES)": "O=C(Nc1cccnn1)N1CCN([C@@H]2CCOc3cc(C(F)(F)F)ccc32)CC1", "read-out": "enzyme activity", "mode": "inhibitor", "tested at": "20 µM", "endpoint": "inhibition", "value": "-4%"}
{"Structure (SMILES)": "Cn1cc(-c2cc(F)cc(N3CCn4c(cc5c4CCCC5)C3=O)c2CO)cc(Nc2ccc(N3CCN(C4COC4)CC3)cn2)c1=O", "read-out": "enzyme activity", "mode": "inhibitor", "tested at": "0.1 µM", "endpoint": "inhibition", "value": "4%"}
{"Structure (SMILES)": "Cc1nn(C)cc1-c1nc2c(N3CCN(Cc4ccc(Cl)cc4)CC3)c(Cl)cnc2[nH]1", "read-out": "binding", "technique": "competition with immobilised ligand", "tested at": "1 µM", "endpoint": "remaining binding", "value": "100%"}
{"Structure (SMILES)": "CNC1(c2ccccc2Cl)CCCCC1=O (racemic)", "read-out": "enzyme activity", "mode": "inhibitor", "tested at": "30 µM", "endpoint": "inhibition", "value": "2%"}
